According to ChEMBL document CHEMBL4152330, “Arylamino containing hydroxamic acids as potent urease inhibitors for the treatment of Helicobacter pylori infection” (Eur J Med Chem, 2018):
Active and inactive are the calls of the source. The rule behind the calls is not given here.

Experiments:
[1] = target: T1, Urease subunit alpha/Urease subunit beta (Helicobacter pylori (strain ATCC 700392 / 26695) (Campylobacterpylori), UniProt P69996); assay: Inhibition of urease in Helicobacter pylori ATCC 43504 assessed as reduction in ammonia production preincubated for 1.5 hrs by indophenol method; format: protein-complex assay, Helicobacter pylori NCTC 11637 = CCUG 17874 = ATCC 43504
How it was run: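 Crude urease was prepared from H. pylori harvested from broth, PBS-washed, frozen at -80 °C, sonicated with protease inhibitors, centrifuged, desalted on Sephadex G-25 and stored in 50% glycerol at 4 °C. Enzyme (10 U) was preincubated with test compound for 1.5 h at room temperature. Ammonia production was read by the Weatherburn indophenol method.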

[2] = target: T1, Urease subunit alpha/Urease subunit beta; assay: Inhibition of Helicobacter pylori ATCC 43504 urease assessed as reduction in ammonia production preincubated for 1.5 hrs under cell free condition by indophenol method; format: protein-complex assay, Helicobacter pylori NCTC 11637 = CCUG 17874 = ATCC 43504
How it was run: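 Crude urease from sonicated ATCC 43504 cells (grown microaerobically in Brucella broth with 10% sheep blood), desalted on Sephadex G-25 and stored in 50% glycerol at 4 °C. Enzyme (10U) pre-incubated with test compound 1.5 h at room temperature. Ammonia production read by Weatherburn indophenol method.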

[3] = target: T2, Urease subunit alpha/Urease subunit beta (Helicobacter pylori (strain ATCC 700392 / 26695) (Campylobacterpylori)) (UniProt P69996+P14916); assay: Ratio of IC50 for Helicobacter pylori ATCC 43504 urease under cell free condition to IC50 for urease in intact Helicobacter pylori ATCC 43504; format: protein-complex assay; details: Helicobacter pylori NCTC 11637 = CCUG 17874 = ATCC 43504
How it was run: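 Cell-free arm: desalted crude H. pylori urease lysate (10 U) was preincubated with compound for 1.5 h at room temperature. Intact-cell arm: the same set-up with H. pylori cell suspension (4.0 × 10^7 CFU/mL) in place of the enzyme. Ammonia was measured by the indophenol method in both arms.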

[4] = target: T1, Urease subunit alpha/Urease subunit beta; assay: Mixed type non-competitive inhibition of urease in Helicobacter pylori ATCC 43504 assessed as reduction in ammonia production preincubated for 1.5 hrs by indophenol method; format: protein-complex assay, Helicobacter pylori NCTC 11637 = CCUG 17874 = ATCC 43504
How it was run: (§1)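 Crude H. pylori ATCC 43504 urease with compound pre-incubated 1.5 h at room temperature, then ammonia production velocity measured by indophenol method across a urea concentration gradient at each fixed inhibitor concentration. V–[S] data fitted nonlinearly to assign inhibition type. Fitting constants plotted linearly against [I]; Ki and K'i taken from X-axis intercepts. Triplicate.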

Helicobacter pylori [5] = assay: Antibacterial activity against Helicobacter pylori ATCC 43504 infected in Kunming mouse assessed as reduction in gastric mucosa injury in mouse stomach at 16 mg/kg, po bid treated for 14 days by hematoxylin and eosin staining based assay; format: functional, organism-based; details: NCTC 11637 = CCUG 17874 = ATCC 43504
How it was run: (§2)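 KM mice (18–22 g) were pretreated with NaHCO3 and infected intragastrically with H. pylori (1 × 10^9 cfu/mL) daily for one week. After three weeks, groups (n=13) received compound in 0.5% CMC-Na intragastrically b.i.d. for 14 days. Part of each stomach was fixed in 4% paraformaldehyde, paraffin-embedded and cut at 3.0 µm to assess gastric mucosal lesions against an untreated infected model.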

Helicobacter pylori [6] = assay: Antibacterial activity against Helicobacter pylori ATCC 43504 infected in Kunming mouse assessed as reduction in gastric mucosa injury in mouse stomach at 32 mg/kg, po bid treated for 14 days by hematoxylin and eosin staining based assay; format: functional, organism-based; details: NCTC 11637 = CCUG 17874 = ATCC 43504; how it was run: as §2
[7] = target: T2, Urease subunit alpha/Urease subunit beta (Helicobacter pylori (strain ATCC 700392 / 26695) (Campylobacterpylori)); assay: Potency index, ratio of AHA IC50 to compound IC50 for Helicobacter pylori ATCC 43504 urease assessed as reduction in ammonia production preincubated for 1.5 hrs under cell free condition by indophenol method; format: protein-complex assay; details: Helicobacter pylori NCTC 11637 = CCUG 17874 = ATCC 43504
[8] = target: T1, Urease subunit alpha/Urease subunit beta; assay: Mixed type non-competitive inhibition of urease in Helicobacter pylori ATCC 43504 assessed as enzyme-substrate-inhibitor complex constant preincubated for 1.5 hrs by indophenol method; format: protein-complex assay, Helicobacter pylori NCTC 11637 = CCUG 17874 = ATCC 43504; how it was run: as §1
[9] = Acute toxicity in po dosed Kunming mouse assessed as induction of mortality administered as single dose and measured after 14 days; format: organism-based; details: in vivo
How it was run: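 Male and female adult KM mice, 18–22 g, n=10 per group. Single intragastric dose of 500, 1000, 2000, 3000 or 5000 mg/kg in 0.5% CMC-Na, 200 μL per mouse; controls received vehicle alone. Mortality recorded over 14 days. LD50 estimated by probit analysis.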

Helicobacter pylori [10] = assay: Antibacterial activity against Helicobacter pylori ATCC 43504 infected in Kunming mouse assessed as bacterial eradication at 16 mg/kg, po bid treated for 14 days relative to control; format: functional, NCTC 11637 = CCUG 17874 = ATCC 43504
How it was run: (§3)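 Mice (18–22 g) fasted 4 h, then given 0.2 mol/L NaHCO3 intragastrically. Fifteen min later they were inoculated intragastrically with H. pylori (1 × 10^9 cfu/mL), once daily for a week. Three weeks later mice were randomized (n=13/group). Compound in 0.5% CMC-Na was given intragastrically at 8:00 and 18:00 daily for 14 days. Eradication was compared with an untreated infected model group.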

Helicobacter pylori [11] = assay: Antibacterial activity against Helicobacter pylori ATCC 43504 infected in Kunming mouse assessed as bacterial eradication at 32 mg/kg, po bid treated for 14 days relative to control; format: functional, NCTC 11637 = CCUG 17874 = ATCC 43504; how it was run: as §3
Helicobacter pylori [12] = assay: Antibacterial activity against Helicobacter pylori ATCC 43504 infected in Kunming mouse assessed as bacterial eradication at 64 mg/kg, po bid treated for 14 days relative to control; format: functional, NCTC 11637 = CCUG 17874 = ATCC 43504; how it was run: as §3
Helicobacter pylori [13] = assay: Antibacterial activity against Helicobacter pylori ATCC 43504 infected in Kunming mouse assessed as bacterial eradication at 128 mg/kg, po bid treated for 14 days relative to control; format: functional, NCTC 11637 = CCUG 17874 = ATCC 43504; how it was run: as §3

T2 sequence (P14916 whole entry, looked up): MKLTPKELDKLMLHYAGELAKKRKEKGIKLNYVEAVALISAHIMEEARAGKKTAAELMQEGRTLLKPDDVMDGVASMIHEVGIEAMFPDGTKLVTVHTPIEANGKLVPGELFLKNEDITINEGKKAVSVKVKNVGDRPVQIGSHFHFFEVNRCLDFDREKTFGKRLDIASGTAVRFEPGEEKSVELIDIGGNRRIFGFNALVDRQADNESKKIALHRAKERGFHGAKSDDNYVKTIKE
T2 sequence (P69996 whole entry, looked up): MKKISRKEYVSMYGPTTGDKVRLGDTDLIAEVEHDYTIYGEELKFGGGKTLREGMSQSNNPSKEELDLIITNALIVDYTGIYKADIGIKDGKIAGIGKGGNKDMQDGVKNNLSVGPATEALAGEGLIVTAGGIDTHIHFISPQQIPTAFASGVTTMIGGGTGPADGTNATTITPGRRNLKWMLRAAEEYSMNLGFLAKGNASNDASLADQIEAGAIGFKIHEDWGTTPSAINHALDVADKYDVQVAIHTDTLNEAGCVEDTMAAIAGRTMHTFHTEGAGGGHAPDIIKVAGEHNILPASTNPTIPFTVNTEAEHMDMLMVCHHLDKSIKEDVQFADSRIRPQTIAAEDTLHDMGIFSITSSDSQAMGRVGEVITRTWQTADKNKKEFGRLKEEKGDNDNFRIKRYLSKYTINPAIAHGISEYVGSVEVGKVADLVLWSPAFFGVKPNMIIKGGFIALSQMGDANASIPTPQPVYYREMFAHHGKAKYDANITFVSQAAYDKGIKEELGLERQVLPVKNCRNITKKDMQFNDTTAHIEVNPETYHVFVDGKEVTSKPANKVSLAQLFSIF
T1 sequence (P69996 whole entry): as the sequence (P69996 whole entry, looked up) above
T1 sequence (P14916 whole entry, further chain): as the sequence (P14916 whole entry, looked up) above

## O=C(CNc1ccc(Cl)c(Cl)c1)NO
[1]
  IC50: 41.6 µM
[2]
  IC50: 0.76 µM
[3]
  Ratio IC50: 46 to 110

## O=C(CCNc1ccc(Cl)cc1Cl)NO
[4]
  Ki: 0.442 µM
Helicobacter pylori [5]
  Activity: Active
Helicobacter pylori [6]
  Activity: Active
[7]
  Ratio IC50: > 1500
[1]
  IC50: 0.14 µM
[8]
  Ki: 0.0602 µM
[9]
  LD50 at 336 h: 3130 mg/kg
Helicobacter pylori [10]
  Activity: 92.3%
[2]
  IC50: 0.018 µM
Helicobacter pylori [11]
  Activity: 100%
[3]
  Ratio IC50: 46 to 110
Helicobacter pylori [12]
  Activity: 100%

## O=C(CCNc1ccc(F)cc1)NO
[1]
  IC50: 17.9 µM
[2]
  IC50: 0.18 µM
[3]
  Ratio IC50: 46 to 110

## O=C(CNc1cccc([N+](=O)[O-])c1)NO
[2]
  IC50: 8.21 µM
[3]
  Ratio IC50: 46 to 110

## O=C(CN1CCCc2ccccc21)NO
[2]
  IC50: 71.1 µM
[3]
  Ratio IC50: 46 to 110

## COc1ccccc1NCC(=O)NO
[2]
  IC50: 152 µM
[3]
  Ratio IC50: 46 to 110

## Cc1ccc(NCC(=O)NO)cc1
[2]
  IC50: 3.91 µM
[3]
  Ratio IC50: 46 to 110

## Cc1cc(C)cc(NCC(=O)NO)c1
[2]
  IC50: 2.12 µM
[3]
  Ratio IC50: 46 to 110

## COc1ccccc1NCCC(=O)NO
[2]
  IC50: 1.64 µM
[3]
  Ratio IC50: 46 to 110

## CC(=O)NO [ACETOHYDROXAMIC ACID]
Helicobacter pylori [6]
  Activity: Active
[1]
  IC50: 172 µM
Helicobacter pylori [11]
  Activity: 44.4%
[3]
  Ratio IC50: 46 to 110

## O=C(CCNc1cccc(Cl)c1Cl)NO
[2]
  IC50: 3.83 µM
[3]
  Ratio IC50: 46 to 110

## O=C(CNc1cccc(Cl)c1Cl)NO
[2]
  IC50: 14.8 µM
[3]
  Ratio IC50: 46 to 110

## O=C(CNc1cc(F)cc(F)c1)NO
[2]
  IC50: 5.11 µM
[3]
  Ratio IC50: 46 to 110

## O=C(CCNc1ccc(Cl)c(Cl)c1)NO
[1]
  IC50: 38.9 µM
[2]
  IC50: 0.71 µM
[3]
  Ratio IC50: 46 to 110

## O=C(CNc1ccc(Br)cc1)NO
[7]
  Ratio IC50: 2 to 24
[2]
  IC50: 2.01 µM
[3]
  Ratio IC50: 46 to 110

## Cc1cc(C)cc(NCCC(=O)NO)c1
[2]
  IC50: 2.93 µM
[3]
  Ratio IC50: 46 to 110

## O=C(CNc1cccc(Cl)c1)NO
[2]
  IC50: 1.15 µM
[3]
  Ratio IC50: 46 to 110

## O=C(CCNc1c(Cl)cccc1Cl)NO
[2]
  IC50: 25 µM
[3]
  Ratio IC50: 46 to 110

## O=C(CNc1cc(Cl)cc(Cl)c1)NO
[4]
  Ki: 1.66 µM
[1]
  IC50: 16.9 µM
[8]
  Ki: 0.315 µM
[2]
  IC50: 0.13 µM
[3]
  Ratio IC50: 46 to 110

## O=C(CCNc1ccccc1[N+](=O)[O-])NO
[2]
  IC50: 10.5 µM
[3]
  Ratio IC50: 46 to 110

## O=C(CNc1ccccc1)NO
[2]
  IC50: 4.67 µM
[3]
  Ratio IC50: 46 to 110

## O=C(CNc1ccc(Cl)cc1)NO
[2]
  IC50: 2.47 µM
[3]
  Ratio IC50: 46 to 110

## COc1ccc(NCC(=O)NO)cc1
[2]
  IC50: 69.8 µM
[3]
  Ratio IC50: 46 to 110

## O=C(CCNc1cc(Cl)ccc1Cl)NO
[1]
  IC50: 29.5 µM
[2]
  IC50: 0.45 µM
[3]
  Ratio IC50: 46 to 110

## O=C(CCNc1ccccc1Cl)NO
Helicobacter pylori [6]
  Activity: Active
Helicobacter pylori [13]
  Activity: 100%
[1]
  IC50: 5.91 µM
[9]
  LD50 at 336 h: 3350 mg/kg
[2]
  IC50: 0.055 µM
Helicobacter pylori [11]
  Activity: 84.6%
[3]
  Ratio IC50: 46 to 110
Helicobacter pylori [12]
  Activity: 92.3%

## O=C(CNc1cccc(Br)c1)NO
[7]
  Ratio IC50: 2 to 24
[1]
  IC50: 48.1 µM
[2]
  IC50: 0.86 µM
[3]
  Ratio IC50: 46 to 110

## O=C(CCNc1cc(F)cc(F)c1)NO
[2]
  IC50: 1.52 µM
[3]
  Ratio IC50: 46 to 110

## O=C(CNc1ccc(Cl)cc1Cl)NO
[2]
  IC50: 66.1 µM
[3]
  Ratio IC50: 46 to 110

## O=C(CCN1CCCc2ccccc21)NO
[2]
  IC50: 21.1 µM
[3]
  Ratio IC50: 46 to 110

## O=C(CNc1ccccc1Br)NO
[7]
  Ratio IC50: 2 to 24
[2]
  IC50: 12.3 µM
[3]
  Ratio IC50: 46 to 110

## O=C(CNc1cc(Cl)ccc1Cl)NO
[2]
  IC50: 1.64 µM
[3]
  Ratio IC50: 46 to 110

## COc1cc(NCC(=O)NO)cc(OC)c1
[2]
  IC50: 2.28 µM
[3]
  Ratio IC50: 46 to 110

## O=C(CNc1c(Cl)cccc1Cl)NO
[2]
  IC50: 191 µM
[3]
  Ratio IC50: 46 to 110

## O=C(CCNc1cc(Cl)cc(Cl)c1)NO
[4]
  Ki: 1.57 µM
Helicobacter pylori [6]
  Activity: Active
Helicobacter pylori [13]
  Activity: 100%
[1]
  IC50: 3.9 µM
[8]
  Ki: 0.153 µM
[9]
  LD50 at 336 h: 2980 mg/kg
[2]
  IC50: 0.043 µM
Helicobacter pylori [11]
  Activity: 92.3%
[3]
  Ratio IC50: 46 to 110
Helicobacter pylori [12]
  Activity: 100%

## O=C(CCNc1cccc([N+](=O)[O-])c1)NO
[2]
  IC50: 5.1 µM
[3]
  Ratio IC50: 46 to 110

## O=C(CNc1ccc(F)cc1)NO
[2]
  IC50: 7.41 µM
[3]
  Ratio IC50: 46 to 110

## O=C(CNc1ccccc1Cl)NO
[2]
  IC50: 58.9 µM
[3]
  Ratio IC50: 46 to 110

## O=C(CCNc1ccc([N+](=O)[O-])cc1)NO
[2]
  IC50: 1.23 µM
[3]
  Ratio IC50: 46 to 110

## COc1cccc(NCC(=O)NO)c1
[2]
  IC50: 21.8 µM
[3]
  Ratio IC50: 46 to 110

## O=C(CCNc1ccccc1)NO
[2]
  IC50: 1.22 µM
[3]
  Ratio IC50: 46 to 110

## O=C(CCNc1ccccc1Br)NO
[1]
  IC50: 14.5 µM
[2]
  IC50: 0.13 µM
[3]
  Ratio IC50: 46 to 110
